Results on 15 molecules are retold here after PubChem BioAssay.

The nature of test [1]: reducers of endogenous Her2 protein level, primary screen, SKBR3 breast tumor cells, AlphaScreen, ATP viability (AID 461;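 active = Her2 level under about 52% in both replicate screens, with viability over 70% of control, limit read from the data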;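 for Her2 level: lower value means less Her2 protein in the cells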;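 for viability: percent of carrier control wells set as 100% viability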). Conditions: 18-24 h, measured here: SKBR3 viability, ATP luminescence, at 10 µM. Background: Bead proximity is the source of the signal in Alpha formats.
The target of test [2] is Receptor tyrosine-protein kinase erbB-2 (Homo sapiens) (UniProt P04626). The test is described as above. As to conditions: 18-24 h, at 10 µM, stronger effect = lower value.
A short description of test [3]: SK-BR-3 cell growth inhibitors, pilot screen, 24 h, human (AID 572;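 active = viability at or below 10% of carrier control in both of two separate runs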;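 note: compound exposure lasted between 18 and 24 h rather than exactly 24 h; 100% = carrier-treated control wells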). Conditions: SK-BR-3 viability, CellTiter-Glo luminescence, at 10 µM, stronger effect = lower value. (ATP-based viability assays read luminescence as a measure of living cells.)
A short description of test [4]: HUVEC growth inhibition – cell-based, human, primary screen (AID 575;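 active = viability at or below 30% in both replicate assays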;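 note: 100% = median of untreated cell wells with 0.1% DMSO on each plate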). As to conditions: HUVEC proliferation, CellTiter-Glo luminescence, 72 h; at 10 µM; stronger effect = lower value. In outline: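 Material: primary human umbilical vein endothelial cells / Schedule: 72 h exposure, 37 °C, 5% CO2, 30 min RT equilibration / Signal: ATP-based CellTiter-Glo luminescent read / Read-out basis: percent of median DMSO-control luminescence / Control set: 32 DMSO-only cell-control wells (high), 32 MePR drug-control wells (low) per plate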

The nature of test [5]: growth inhibitors of H69AR lung tumor, primary screen, human, duplicate replicates (AID 580;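 active = viability at or under a set limit in both replicates, limit being median viability minus 3 SD, cut at about 48% in these data, passing the limit was not always enough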;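 note: 100% = mean luminescence of untreated wells and 0% = no signal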). As to conditions: H69AR lung tumor cells viability, ATP luminescence, 72 h; at 10 µM; stronger effect = lower value.
Test [6] in a line: reversal of MRP1-mediated doxorubicin resistance, pilot screen, H69AR cells, doxorubicin co-treatment (AID 601;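 active = viability loss from added drug above about 55%, and viability with drug at most 40%, in both replicates, limit read from the data, passing the limit was not always enough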). Conditions: CellTiter-Glo, 72 h, at 10 µM; for differential viability (reversal): stronger effect = higher value.
Test [7] can be described thus: 384-well plate pilot, post-Golgi transport modulator project, inhibition of yeast transport mutant growth (AID 636; in the data active = inhibition above about 31%). As to conditions: absorbance 615 nm, about 18 h, stronger effect = higher value.
Test [8] can be described thus: growth suppression of yeast trafficking mutant, preliminary HTS, modulators of trafficking downstream of Golgi apparatus project, 1536-format plate, OD 615 nm (AID 637). As to conditions: yeast transport mutant growth, absorbance 615 nm, 18 h; stronger effect = higher value.
Setting [9] is: H69AR cells + 2 uM doxorubicin, measured here: viability with 2 uM doxorubicin, stronger effect = lower value.
Setting [10] is: H69AR cells, compound alone cytotoxicity.

The structures appear in SMILES notation. The source made the active and inactive calls. Cut-off read from the data, not from the text of the source, unless noted: active = inhibition above about 30%; inactive = the rest.

Sequence of Receptor tyrosine-protein kinase erbB-2 (Homo sapiens) (P04626 whole entry, looked up): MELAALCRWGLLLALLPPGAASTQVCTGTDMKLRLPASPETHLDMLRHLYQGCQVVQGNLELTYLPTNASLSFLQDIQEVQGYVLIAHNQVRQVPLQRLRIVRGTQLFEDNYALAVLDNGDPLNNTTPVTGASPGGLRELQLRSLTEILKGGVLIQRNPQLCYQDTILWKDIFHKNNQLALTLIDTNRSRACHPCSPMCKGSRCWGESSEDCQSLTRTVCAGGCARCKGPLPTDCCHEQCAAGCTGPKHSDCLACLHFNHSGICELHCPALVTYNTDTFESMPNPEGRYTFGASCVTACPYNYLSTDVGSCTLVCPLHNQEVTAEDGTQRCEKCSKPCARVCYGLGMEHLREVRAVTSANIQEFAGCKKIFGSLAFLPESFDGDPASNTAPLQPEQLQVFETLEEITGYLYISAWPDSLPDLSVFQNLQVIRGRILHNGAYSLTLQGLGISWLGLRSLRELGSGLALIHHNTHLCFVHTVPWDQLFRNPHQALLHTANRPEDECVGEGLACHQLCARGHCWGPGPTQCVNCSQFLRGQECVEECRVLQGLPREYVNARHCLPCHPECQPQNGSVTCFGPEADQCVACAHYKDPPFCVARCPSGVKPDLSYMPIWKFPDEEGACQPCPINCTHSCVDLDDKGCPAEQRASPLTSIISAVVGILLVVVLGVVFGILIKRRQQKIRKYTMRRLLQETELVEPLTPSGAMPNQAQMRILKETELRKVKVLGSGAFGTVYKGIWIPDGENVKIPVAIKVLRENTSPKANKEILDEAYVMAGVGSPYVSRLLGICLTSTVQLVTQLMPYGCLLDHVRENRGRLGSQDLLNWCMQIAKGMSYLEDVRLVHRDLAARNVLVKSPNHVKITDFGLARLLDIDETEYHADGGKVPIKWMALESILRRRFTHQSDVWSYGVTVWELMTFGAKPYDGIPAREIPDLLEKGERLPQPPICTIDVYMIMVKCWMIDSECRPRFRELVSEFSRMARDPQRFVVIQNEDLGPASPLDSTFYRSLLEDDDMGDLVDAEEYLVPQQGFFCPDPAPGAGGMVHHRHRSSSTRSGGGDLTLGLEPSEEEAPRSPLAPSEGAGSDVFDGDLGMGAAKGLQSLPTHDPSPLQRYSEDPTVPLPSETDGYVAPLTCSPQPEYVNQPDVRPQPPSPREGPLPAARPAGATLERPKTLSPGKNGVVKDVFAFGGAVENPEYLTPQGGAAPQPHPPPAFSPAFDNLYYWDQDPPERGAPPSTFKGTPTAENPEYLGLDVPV

The term viability denotes a read-out of living cells in per cent, often relative to untreated cells. Usually inhibition stands for the drop in the measured response relative to a control, in per cent. As for `Cc1cc(NC(=O)Cn2cnc3c(cnn3C(C)(C)C)c2=O)no1`, the viability in test [1] was 91.5%; in test [3] it was 91.5% (inactive); in test [4], 102% (inactive); in test [5], 91.9% (inactive); in test [6] (setting [9]) it was 89.8%; in test [6] (setting [10]), 91.9%. In addition, the Her2 level in test [2] is 100% (inactive). Further, the differential viability (reversal) in test [6] (H69AR cells + 2 uM doxorubicin) is 2.12% (inactive). Further, the values for the inhibition in test [7] and in test [8] were 0.66% (inactive) and -5.16% (inactive), respectively.

Regarding `O=C1CN=C(Nc2cccc(C(F)(F)F)c2)N1C1CCCC1`, the viability in test [1] is 97%; in test [3], 97% (inactive); in test [4], 101% (inactive); in test [5], 82.5% (inactive); in test [6] (setting [9]) it was 97.7%; in test [6] (setting [10]), 82.5%. The Her2 level in test [2] is 119% (inactive). In addition, the differential viability (reversal) in test [6] (H69AR cells + 2 uM doxorubicin) is -15.2% (inactive). Also, the inhibition in test [7] was -3.33% (inactive); in test [8], -1.8% (inactive).

Take `CCNc1nc(N2CCOCC2)nc(N(c2ccccc2)c2ccccc2)n1`: the viability in test [1] is 80.5%; in test [3], 80.5% (inactive); in test [4], 62.2% (inactive); in test [5] it was 84.2% (inactive); in test [6] (setting [9]), 79.4%; in test [6] (setting [10]), 84.2%. For the same molecule, the Her2 level in test [2] was 97% (inactive). For the same molecule, the differential viability (reversal) in test [6] (H69AR cells + 2 uM doxorubicin) was 4.78% (inactive). Besides, the values for the inhibition in test [7] and in test [8] were -3.55% (inactive) and -10% (inactive), respectively.

Regarding `COCC(=O)Nc1sc2c(c1C(=O)OC)C(C(=O)OC)CC2` (stereo not given), the viability is 75.5% in test [1]; 75.5% (inactive) in test [3]; 84.6% (inactive) in test [4]; 101% (inactive) in test [5]; 88.6% in test [6] (setting [9]); 101% in test [6] (setting [10]). The Her2 level in test [2] is 108% (inactive). The differential viability (reversal) in test [6] (H69AR cells + 2 uM doxorubicin) is 12.5% (inactive). In addition, the results for the inhibition in test [7] and in test [8] were 3.16% (inactive) and 11.4% (inactive), respectively.

For the molecule `CN(C)S(=O)(=O)c1ccc(S(=O)(=O)Nc2ccc3c(c2)oc2ccccc23)cc1`, the viability in test [1] was 79.5%; in test [3], 79.5% (inactive); in test [4], 59.2% (inactive); in test [5], 73.2% (inactive); in test [6] (setting [9]), 76.1%; in test [6] (setting [10]) it was 73.2%. Also, the Her2 level in test [2] is 97% (inactive). The differential viability (reversal) in test [6] (H69AR cells + 2 uM doxorubicin) was -2.9% (inactive). In addition, the inhibition in test [7] was 2.11% (inactive); in test [8] it was -3.64% (inactive).

On to `Cc1oc(-c2ccccc2)cc1C(N)=O`, for which the viability in test [1] is 103%; in test [3], 103% (inactive); in test [4], 92.3% (inactive); in test [5], 100% (inactive); in test [6] (setting [9]) it was 80.3%; in test [6] (setting [10]), 100%. Besides, in test [2], the Her2 level was 78.5% (inactive). Besides, in test [6] (H69AR cells + 2 uM doxorubicin), the differential viability (reversal) is 20% (inactive). For the same molecule, the values for the inhibition in test [7] and in test [8] were -0.79% (inactive) and -2.9% (inactive), respectively.

Consider `Cc1nn(-c2ccc(F)cc2)c2sc(C(=O)O)cc12`, for which the viability in test [1] was 99%; in test [3], 99% (inactive); in test [4], 72.9% (inactive); in test [5], 89.8% (inactive); in test [6] (setting [9]), 84.3%; in test [6] (setting [10]), 89.8%. In test [2], the Her2 level was 103% (inactive). In addition, the differential viability (reversal) in test [6] (H69AR cells + 2 uM doxorubicin) was 5.49% (inactive). The inhibition in test [7] is 0% (inactive); in test [8], 1.64% (inactive).

Turning to `O=C(Nc1ccc(S(=O)(=O)NC2CCCC2)cc1)c1cnccn1`, the viability in test [1] is 92%; in test [3], 92% (inactive); in test [4], 104% (inactive); in test [5], 93.7% (inactive); in test [6] (setting [9]), 91.2%; in test [6] (setting [10]) it was 93.7%. The Her2 level in test [2] is 82.5% (inactive). Also, the differential viability (reversal) in test [6] (H69AR cells + 2 uM doxorubicin) is 2.56% (inactive). For the same molecule, the inhibition is -2.5% (inactive) in test [7] and -4% (inactive) in test [8].

For `CCOc1cc(S(=O)(=O)N2CCC(Cc3ccccc3)CC2)c(OCC)cc1-n1cnnn1`, the viability in test [1] is 77.5%; in test [3] it was 77.5% (inactive); in test [4], 90.7% (inactive); in test [5], 99.7% (inactive); in test [6] (setting [9]), 67.2%; in test [6] (setting [10]), 99.7%. The Her2 level in test [2] was 102% (inactive). Further, in test [6] (H69AR cells + 2 uM doxorubicin), the differential viability (reversal) is 32.5% (inactive). The inhibition is 5.95% (inactive) in test [7] and -1.59% (inactive) in test [8].

For `COc1ccc(C2=NOC(C(=O)NCCCN3CCOCC3)C2)cc1` (stereo not given), the viability in test [1] is 109%; in test [3] it was 109% (inactive); in test [4], 116% (inactive); in test [5], 87.3% (inactive); in test [6] (setting [9]), 86.2%; in test [6] (setting [10]) it was 87.3%. In test [2], the Her2 level was 100% (inactive). Besides, the differential viability (reversal) in test [6] (H69AR cells + 2 uM doxorubicin) was 1.06% (inactive). In addition, the inhibition in test [7] is -6.71% (inactive); in test [8], 9.34% (inactive).

On to `COc1ccc(OC)c(-c2nnc(SCC(=O)NC3CCCCC3)o2)c1`, for which the viability in test [1] was 93.5%; in test [3], 93.5% (inactive); in test [4], 96.2% (inactive); in test [5], 98.5% (inactive); in test [6] (setting [9]), 92.2%; in test [6] (setting [10]), 98.5%. The Her2 level in test [2] is 99.5% (inactive). Besides, the differential viability (reversal) in test [6] (H69AR cells + 2 uM doxorubicin) was 6.21% (inactive). The results for the inhibition in test [7] and in test [8] were 0% (inactive) and -13.4% (inactive), respectively.

For `C=CCn1c(SCC(=O)NCCCC)nc2scc(-c3ccco3)c2c1=O`, the viability was 91.5% in test [1]; 91.5% (inactive) in test [3]; 95.4% (inactive) in test [4]; 88.8% (inactive) in test [5]; 86.7% in test [6] (setting [9]); 88.8% in test [6] (setting [10]). Besides, the Her2 level in test [2] is 75.5% (inactive). Besides, the differential viability (reversal) in test [6] (H69AR cells + 2 uM doxorubicin) was 2.11% (inactive). Besides, the values for the inhibition in test [7] and in test [8] were 0.13% (inactive) and -1.48% (inactive), respectively.

Regarding `O=C(NCc1cccs1)c1cc2c(s1)CCCC2`, the viability in test [1] is 92.5%; in test [3], 92.5% (inactive); in test [4] it was 85.8% (inactive); in test [5], 97.6% (inactive); in test [6] (setting [9]), 92.2%; in test [6] (setting [10]), 97.6%. The Her2 level in test [2] is 102% (inactive). Also, the differential viability (reversal) in test [6] (H69AR cells + 2 uM doxorubicin) is 5.47% (inactive). The inhibition in test [7] was 0.65% (inactive); in test [8], 2.13% (inactive).

Take `O=C1NC(c2cccs2)Nc2ccccc21` (stereo not given): the viability is 107% in test [1]; 107% (inactive) in test [3]; 111% (inactive) in test [4]; 86.7% (inactive) in test [5]; 91.4% in test [6] (setting [9]); 86.7% in test [6] (setting [10]). Moreover, the Her2 level in test [2] was 86.5% (inactive). The differential viability (reversal) in test [6] (H69AR cells + 2 uM doxorubicin) is -4.77% (inactive). Also, the inhibition is -8.03% (inactive) in test [7] and -9.52% (inactive) in test [8].

Consider `Cc1ccccc1NC(=O)NCCCN1CCN(C2CCCCC2)CC1`, for which the viability was 102% in test [1]; 102% (inactive) in test [3]; 104% (inactive) in test [4]; 95.8% (inactive) in test [5]; 93.4% in test [6] (setting [9]); 95.8% in test [6] (setting [10]). For the same molecule, the Her2 level in test [2] was 102% (inactive). Moreover, the differential viability (reversal) in test [6] (H69AR cells + 2 uM doxorubicin) was 2.42% (inactive). Further, the inhibition in test [7] is -1.04% (inactive); in test [8], 0.16% (inactive).
